≈ marks a conversion by molar mass, not a printed value.
Columns and labels:
[1] = Minimum inhibitory concentration against MAC NJ211 using Middlebrook 7H9 with glycerol and OADC enrichment; assay type: functional; conditions: Mycobacterium avium
Outline: (§1)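 Run in-house in Middlebrook 7H9 broth with glycerol and OADC enrichment, pH 6.6, against Mtb H37Ra or M. avium; the M. avium strains came from the National Jewish Center, Denver. Ethambutol served as a reference drug. The read-out is the MIC.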

[2] = Minimum inhibitory concentration against Mtb H37Ra using Middlebrook 7H9 with glycerol and OADC enrichment; assay type: functional; conditions: Mycobacterium tuberculosis; outline: as §1
[3] = Minimum inhibitory concentration against Mtb H37Rv using Middlebrook 7H9 with glycerol and OADC enrichment; assay type: functional; conditions: Mycobacterium tuberculosis
[4] = Partition coefficient was evaluated using method of Morgiuchi et al; assay type: physicochemical; conditions: octanol/water; read-out: mLog P

`O=C(OCc1ccccc1)c1cnccn1` showed an MIC [1] greater than 128 µg/mL, an MIC [2] of 16 µg/mL (≈ 74.7 µM) and an MIC [3] greater than 6.25 µg/mL. For the same compound, the logP [4] was 0.94.
In the case of `O=C(O)c1cnc2ccccc2n1`, the MIC [1] is reported as greater than 128 µg/mL and the MIC [2] is reported as greater than 128 µg/mL.
In the case of `NNC(=O)c1cnc2ccccc2n1`, the MIC [1] is reported as greater than 128 µg/mL, the MIC [2] is reported as 64 µg/mL (≈ 340 µM) and the MIC [3] is reported as greater than 6.25 µg/mL. It also gave a logP [4] of 0.16.
`CC(=O)Oc1ccc(COC(=O)c2ccccc2)cc1` gave an MIC [1] of 128 µg/mL (≈ 474 µM), an MIC [2] of 16 µg/mL (≈ 59.2 µM) and an MIC [3] greater than 6.25 µg/mL. It also gave a logP [4] of 3.38.
For `CC(=O)Oc1ccc(COC(=O)c2cnc3ccccc3n2)cc1`, the MIC [1] was 16 µg/mL (≈ 49.6 µM), the MIC [2] was 0.5 µg/mL (≈ 1.55 µM) and the MIC [3] was 6.25 µg/mL (≈ 19.4 µM). It also gave a logP [4] of 2.15.
Work on `O=C(OCc1ccc([N+](=O)[O-])cc1)c1cnc2ccccc2n1` yielded an MIC [1] greater than 128 µg/mL, an MIC [2] greater than 128 µg/mL and an MIC [3] greater than 6.25 µg/mL. For the same compound, the logP [4] was 2.27.
With `CCCOC(=O)c1cnc2ccccc2n1` the MIC [1] was 128 µg/mL (≈ 592 µM), the MIC [2] was 64 µg/mL (≈ 296 µM) and the MIC [3] was 6.25 µg/mL (≈ 28.9 µM). For the same compound, the logP [4] was 1.41.
With `CCCCCCCCOC(=O)c1cnc2ccccc2n1` the MIC [1] was 128 µg/mL (≈ 447 µM), the MIC [2] was 128 µg/mL (≈ 447 µM) and the MIC [3] was greater than 6.25 µg/mL. For the same compound, the logP [4] was 2.61.
For `CC(=O)OCc1ccc([N+](=O)[O-])cc1`, the MIC [1] was greater than 128 µg/mL, the MIC [2] was greater than 128 µg/mL and the MIC [3] was greater than 6.25 µg/mL. It also gave a logP [4] of 2.02.
For `COC(=O)c1cnc2ccccc2n1`, the MIC [1] was greater than 128 µg/mL, the MIC [2] was greater than 128 µg/mL and the MIC [3] was greater than 6.25 µg/mL. The logP [4] was 0.84.
In the case of `CCCCCCC(C)OC(=O)c1cnc2ccccc2n1` (configuration not stated), the MIC [1] is reported as 128 µg/mL (≈ 447 µM), the MIC [2] is reported as 64 µg/mL (≈ 223 µM) and the MIC [3] is reported as greater than 6.25 µg/mL. The logP [4] was 2.7.
`CC(=O)Oc1ccc(COC(=O)c2cnccn2)cc1` gave an MIC [1] of 16 µg/mL (≈ 58.8 µM), an MIC [2] of less than 0.25 µg/mL and an MIC [3] of 6.25 µg/mL (≈ 23 µM). It also gave a logP [4] of 0.92.
In the case of `O=C(OCc1ccccc1[N+](=O)[O-])c1cnccn1`, the MIC [1] is reported as greater than 128 µg/mL, the MIC [2] is reported as 64 µg/mL (≈ 247 µM) and the MIC [3] is reported as greater than 6.25 µg/mL. For the same compound, the logP [4] was 0.99.
For `O=C(OCc1ccccc1[N+](=O)[O-])c1cnc2ccccc2n1`, the MIC [1] was greater than 128 µg/mL, the MIC [2] was greater than 128 µg/mL and the MIC [3] was greater than 6.25 µg/mL. The logP [4] was 2.27.
For `CC(=O)OCc1ccc(OC(C)=O)cc1`, the MIC [1] was 128 µg/mL (≈ 615 µM), the MIC [2] was 8 µg/mL (≈ 38.4 µM) and the logP [4] was 2.03.
For `O=C(OCc1ccc([N+](=O)[O-])cc1)c1ccccc1`, the MIC [3] was greater than 6.25 µg/mL and the logP [4] was 3.45.
Work on `O=C(OCc1ccc(C(F)(F)F)cc1)c1cnccn1` yielded an MIC [1] greater than 128 µg/mL, an MIC [2] of 128 µg/mL (≈ 454 µM) and an MIC [3] greater than 6.25 µg/mL. For the same compound, the logP [4] was 1.87.
With `O=C(OCc1ccc([N+](=O)[O-])cc1)c1cnccn1` the MIC [1] was greater than 128 µg/mL, the MIC [2] was 128 µg/mL (≈ 494 µM) and the MIC [3] was 6.25 µg/mL (≈ 24.1 µM). It also gave a logP [4] of 0.99.
Work on `O=C(OCc1ccc([N+](=O)[O-])cc1)c1ccccn1` yielded an MIC [1] greater than 128 µg/mL, an MIC [2] of 128 µg/mL (≈ 496 µM) and an MIC [3] greater than 6.25 µg/mL. It also gave a logP [4] of 2.29.
`NC(=O)c1cnc2ccccc2n1` gave an MIC [1] greater than 128 µg/mL, an MIC [2] greater than 128 µg/mL and an MIC [3] greater than 6.25 µg/mL. The logP [4] was 0.13.
In the case of `O=C(O)c1cnccn1` [PYRAZINOIC ACID], the MIC [1] is reported as greater than 128 µg/mL and the MIC [2] is reported as 64 µg/mL (≈ 516 µM).

Reference: ChEMBL document CHEMBL1135682, “Synthesis and antimycobacterial activity of pyrazine and quinoxaline derivatives” (J Med Chem, 2002)
